FN deposit inh – fibronectin deposition inhibition; inhibition, % at 12.6 µM; AH1F fibroblasts, Alexa488-fibronectin deposition fluorescence, overnight; 350,000 compounds, 0.086% hits;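 active means mean inhibition across replicates of 30% or more, regardless of how many single replicates reach that level; inconclusive means mean under 30% yet at least half of replicates reach 30%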;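 further: positive control wells lacked labelled fibronectin entirely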
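Material: AH1F fibroblasts assembling fluorescent fibronectin matrix; amount: 10000 AH1F cells/well; medium: DMEM, 2% serum; reagent: Alexa488-fibronectin, 24 nM final in well; dosing: single compound dose, delivered by pin transfer; incubation: 1 h adhesion, overnight exposure; detection: fluorescence after three HBSS washes, excitation 485 nm, emission 525 nm; measure: fibronectin deposition inhibition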
XiGFP reactiv – X-chromosome reactivation activator; XiGFP mouse fibroblasts, % GFP-positive cells imaging, 3 d; cells co-treated with 5-aza-dC sensitizer; scaled so ellipticine positive control = 100%; activation, % at 7.58 µM; 360,000 compounds, 0.055% hits; AID 743238;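 active means mean normalized replicate activation at least 10% and every replicate at or above 10%; inconclusive means only one of the two criteria met; inactive means mean below 10% and not all replicates reach 10%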;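 further: 0% = median of on-plate neutral control wells and 100% = ellipticine 6 µM median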
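System: 68-5-11 XiGFP fibroblast line | Buffer or medium: DMEM containing 5-aza-dC | Compound: Single point | Times: Compounds 3 days, fix/stain 15 min at room temperature | Benchmarks: Positive control ellipticine, 6 µM final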
LGR2 inh – inhibitors of bursicon-induced Drosophila LGR2 receptor cAMP signaling | HEK293 LGR2, CRE-luciferase, bursicon-stimulated, 4 h | inhibition, % at 9.99 µM | 380,000 compounds, 0.35% hits;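 active means drop in luminescence signal, shown as inhibition above about 50% in the replicate tests, limit read from the data, passing the limit was not always enough; inconclusive means probably only some replicates passing the limit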;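 further: agonist challenge used bursicon conditioned medium at about half maximal strength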
TWEAK Fn14 block – blocks TWEAK-Fn14 interaction in a reporter cell assay; TWEAK-stimulated Fn14 reporter cells, luciferase luminescence, 8 h; inhibition, % at 10 µM; 360,000 compounds, 2% hits; AID 1159606; in the data active means inhibition above about 50%
TROY signal inh – TROY signaling inhibition | Q293 LMP1-TROYcd NF-kB luciferase reporter, 4 h | inhibition, % at 10 µM | 360,000 compounds, 0.98% hits | AID 1347056;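 active means compounds whose plate-normalised and pattern-corrected inhibition of the luciferase reporter signal at the single screening dose is 50% or more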
EWS-Fli inh – inhibitors of EWS/Fli oncoprotein transcriptional activity | 350,000 compounds, 0.67% hits | inhibition, % at 12.6 µM | AID 651661 | A673 NR0B1-luciferase reporter, viability-normalised;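 active means mean inhibition of at least 50% after viability correction, with every replicate also passing that limit; inconclusive means mean reaches 50% but only one of two replicates passes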;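 further: firefly luciferase signal divided by Alamar Blue viability fluorescence both relative to DMSO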
Numbers without * were called inactive; ? = inconclusive; nt = no result given. This is a sample that favours compounds with a hit; in the whole collection about 2.3% have one here.

SMILES	FN deposit inh	XiGFP reactiv	LGR2 inh	TWEAK Fn14 block	TROY signal inh	EWS-Fli inh
CCc1cc(C(=O)N(CCCOC)c2c(N)n(Cc3ccccc3)c(=O)[nH]c2=O)sc1C	-1	1	18	2	71*	3
COc1ccccc1C1(O)CCN(CC(=O)Nc2nc(-c3ccccc3)cs2)CC1	-7	0	36	55*	44	3
CC(=O)Nc1ccc(CN2C(=O)C(Cc3ccccc3)ON=C2c2cccc(F)c2)cc1 (stereo unspecified)	17	0	-19	-22	83*	6
O=C(c1ccccc1)N1CC2(C1)[C@@H](c1ccccc1)[C@H](CO)N2C(=O)CC1CC1	nt	0	-2	nt	nt	nt
Cc1cccc(NC(=S)N=Nc2c(O)[nH]c3ccccc23)c1	3	0	10	83*	-46	nt
Oc1c(C(Nc2nc3ccccc3s2)c2ccco2)ccc2cccnc12 (stereo unspecified)	4	nt	nt	57*	14	nt
Cc1ccc(SCC(=O)Nc2ccc(N3CCN(c4ccccc4)CC3)c(F)c2)cc1	-25	nt	nt	-4	7	nt
CO[C@H]1CN(C)C(=O)c2ccc(NC(=O)C3CC3)cc2OC[C@H](C)N(C)C[C@@H]1C	-2	0	-7	nt	nt	4
Cc1ccccc1-c1cnc2c(c1)C(=O)N([C@@H](C)CO)C[C@H](C)[C@H](CN(C)C(=O)CN(C)C)O2	-5	0	-10	nt	nt	-6
CCn1c(CCNC(=O)c2ccc(OC)cc2)nnc1SCc1ccc(Cl)cc1Cl	7	nt	13	12	63*	nt
CC(=O)N(C)C[C@@H]1Oc2cc(C#CCN(C)C)ccc2S(=O)(=O)N([C@@H](C)CO)C[C@H]1C	-9	-1	10	nt	nt	-5
Cc1cccc(CCNc2nc3ccc(C)cc3n3cnnc23)c1	2	0	-59	74*	73*	-80
CCOC(=O)c1sc(NC(=O)c2cc(-c3ccccc3)nc3ccccc23)c(C#N)c1C	nt	nt	nt	62*	63*	nt
CCCn1c(SCC(=O)Nc2cccc(S(=O)(=O)NC3=NCCCCC3)c2)nc2ccccc2c1=O	nt	0	7	78*	57*	22
COc1cccc(/C=N/Nc2cc(-n3nc(C)cc3-c3ccccc3)ncn2)c1O	-1	0	15	61*	26	nt
CCCC(=O)N1CCN(c2ccc(NC(=O)c3ccc([N+](=O)[O-])o3)cc2)CC1	22	0	18	-6	5	58*
COCCn1c(C)cc(C(=O)CSc2nc(C)c(C)c(C)n2)c1C	0	0	12	8	15	-11
CCN(c1ccccc1)S(=O)(=O)c1ccc(C(=O)Nc2ccncc2)cc1	1	0	7	16	14	17
C[C@@H]1CN([C@@H](C)CO)C(=O)c2cc(NC(=O)Cn3cnnn3)ccc2O[C@H]1CN(C)Cc1ccc(Cl)c(Cl)c1	nt	0	-4	nt	nt	63*
CCc1ccc(C(=O)NNC(=O)C2CC(=O)N(c3ccc4c(c3)OCCO4)C2)cc1 (stereo unspecified)	-1	0	19	19	-1	-1
CCCS(=O)(=O)NC(=O)C1(C)CCN(C(=O)c2ccc(F)cc2Cl)C1 (stereo unspecified)	nt	nt	nt	20	5	nt
CN1C(=O)c2cc(NC(=O)C3CCCC3)ccc2OC[C@@H]2O[C@H](CC(=O)NCC(F)(F)F)CC[C@H]21	5	0	-10	nt	nt	0
CN1[C@H](C(=O)NC2Cc3ccccc3C2)[C@@H](CO)[C@@H]2Cn3c(ccc(-c4ccccc4)c3=O)[C@@H]21	nt	0	-14	nt	nt	8
Cc1ccc(OCC(=O)c2cc(C)n(CC(F)(F)F)c2C)c([N+](=O)[O-])n1	6	0	nt	23	18	-3
COc1ccc(CCNC(=O)N2c3ccccc3Sc3ccccc32)cc1	6	nt	nt	55*	45	nt
SMILES	FN deposit inh	XiGFP reactiv	LGR2 inh	TWEAK Fn14 block	TROY signal inh	EWS-Fli inh
Cn1c2ccccc2c(=O)c2ccc(C#CC3(O)CCCCC3)cc21	7	0	100*	97*	91*	57*
CCOC(=O)c1[nH]c2ccccc2c1NC(=O)NC(C)C	-8	0	12	6	2	7
O=C(Nc1ccc(N2CCOCC2)c(S(=O)(=O)Nc2ccccc2Cl)c1)c1ccccc1	2	0	5	14	17	7
COc1ccc(S(=O)(=O)N[C@@H]2CC[C@@H](CC(=O)O)O[C@@H]2CO)cc1	-6	0	3	nt	nt	1
CN(C)c1ccc(N/C=C/C(=O)c2ccccc2)cc1	nt	nt	nt	95*	23	nt
CC(C)NC(=O)N(C)C[C@@H]1Oc2ccc(NS(=O)(=O)c3cn(C)cn3)cc2CC(=O)N([C@@H](C)CO)C[C@@H]1C	nt	0	-11	nt	nt	-10
Oc1ccc(Cl)cc1Nc1nc(NCC2CCCO2)c2ccccc2n1 (stereo unspecified)	4	0	-2	72*	51*	18
COc1ccc(CN(C)C[C@H]2OCCCC[C@@H](C)Oc3ccc(NC(=O)Nc4ccc(C(F)(F)F)cc4)cc3C(=O)N([C@@H](C)CO)C[C@H]2C)cc1	nt	0	nt	nt	nt	69*
COc1ccc(O)c(C(=O)CC(=O)c2ccc(F)cc2)c1	nt	nt	75*	85*	40	nt
CN(C)CC(=O)Nc1ccc2c(c1)[C@H]1C[C@@H](CC(=O)N3CCCCC3)O[C@H](CO)[C@H]1O2	nt	0	6	nt	nt	3
CCC(=O)OCCNc1cc(Sc2nc3ccccc3[nH]2)c2nonc2c1[N+](=O)[O-]	10	16*	7	54*	54*	nt
Cc1cc2[nH]c3c4ccccc4nc(C)c3c2cc1C	0	0	-8	-72	78*	61*
NC(=O)c1ccsc1NC(=O)c1ccc([N+](=O)[O-])o1	10	1	-22	19	-14	58*
O=C(Nc1ccc(-c2nc3cccnc3s2)cc1)C1CCCO1 (stereo unspecified)	-1	0	90*	99*	60*	66*
C[C@@H]1CN([C@@H](C)CO)C(=O)Cc2cc(NC(=O)c3ccncc3)ccc2O[C@H]1CN(C)Cc1ccc(C(=O)O)cc1	nt	0	23	nt	nt	-4
O=[N+]([O-])c1ccc(S(=O)(=O)c2ccccc2)nc1	15	0	52*	54*	58*	58*
C[C@H]1CN([C@@H](C)CO)C(=O)c2cc(NC(=O)Cn3cnnn3)ccc2O[C@@H]1CN(C)C	nt	-1	-39	nt	nt	-2
CC(C)C(=O)N1CCN(c2ccc(NC(=O)c3ccc4c(c3)OCCO4)cc2Cl)CC1	-1	nt	85*	82*	61*	nt
Cc1cccc(NC(=O)CSc2nc3ccccc3c3nc(CCc4c(C)n[nH]c4C)nn23)c1	-10	nt	nt	60*	1	nt
C[C@H]1CN([C@@H](C)CO)C(=O)c2cc(NC(=O)Nc3ccc(C(F)(F)F)cc3)ccc2O[C@H]1CN(C)Cc1ccc(Cl)c(Cl)c1	-15	-1	-6	nt	nt	3
Cc1ccc(N=Nc2ccc(O)c3ncccc23)cc1C	15	1	11	10	9	-24
